MLL AF4-AF9 inh – inhibitors of AF4 peptide binding to AF9, primary screen, biochemical, AlphaScreen, biotin-AF4 peptide, FLAG-AF9, single point | actives 0.47% (n = 350,000) | Protein AF-9 (Homo sapiens), P42568 | AID 651704, 2012 | inhibition, % at 10 µM;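 active = every replicate reaching a set inhibition limit, whatever the replicate mean, cut at about 25% in these data; inconclusive = mean inhibition reaches that limit but some replicates miss it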;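 also: 0% = plate neutral control median and 100% = total signal loss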
Target sequence (P42568 whole entry, looked up): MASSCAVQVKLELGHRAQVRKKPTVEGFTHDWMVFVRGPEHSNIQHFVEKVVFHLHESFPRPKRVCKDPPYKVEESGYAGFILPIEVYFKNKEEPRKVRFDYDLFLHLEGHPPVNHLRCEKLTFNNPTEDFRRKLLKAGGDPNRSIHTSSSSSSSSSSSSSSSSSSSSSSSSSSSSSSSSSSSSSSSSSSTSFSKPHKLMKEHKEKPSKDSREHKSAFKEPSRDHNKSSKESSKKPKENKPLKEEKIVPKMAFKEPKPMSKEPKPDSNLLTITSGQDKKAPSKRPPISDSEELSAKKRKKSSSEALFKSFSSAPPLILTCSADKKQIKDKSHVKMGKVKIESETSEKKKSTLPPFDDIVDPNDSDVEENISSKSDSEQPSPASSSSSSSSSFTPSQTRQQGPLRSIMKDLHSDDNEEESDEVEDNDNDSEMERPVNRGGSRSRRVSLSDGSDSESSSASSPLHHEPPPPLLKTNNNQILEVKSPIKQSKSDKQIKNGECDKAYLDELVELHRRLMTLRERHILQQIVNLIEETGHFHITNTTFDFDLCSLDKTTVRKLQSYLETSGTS
EWS-Fli block – EWS/Fli-driven NR0B1 reporter inhibitors, primary screen, A673 cells, NR0B1 luciferase, luminescence, MLPCN library; viability-normalised; inhibition, % at 12.6 µM; actives 0.67% (n = 350,000);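 active = mean inhibition of at least 50% after viability correction, with every replicate also passing that limit; inconclusive = mean reaches 50% but only one of two replicates passes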;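 also: firefly luciferase signal divided by Alamar Blue viability fluorescence both relative to DMSO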
FN deposit inh – inhibitors of fibronectin matrix deposition, primary screen, AH1F cells, Alexa488-fibronectin fluorescence, plate reader. AH1F fibroblasts, overnight. inhibition, % at 12.6 µM. actives 0.086% (n = 350,000). AID 743247, 2014;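 active = mean inhibition across replicates of 30% or more, regardless of how many single replicates reach that level; inconclusive = mean under 30% yet at least half of replicates reach 30%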;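 also: positive control wells lacked labelled fibronectin entirely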
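Measured by – fluorescence 485/525 nm · System – AH1F fibroblast monolayer, labelled fibronectin deposition · Amount – 10000 cells per well · Buffer or medium – serum-reduced DMEM (2% serum) · Doses – single dose, pinned · Also added – fluorescent fibronectin at 24 nM final · Schedule – 1 h cell attachment, overnight exposure to compound and label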
Env fusion inh – inhibitors of HIV-1 Env-driven cell-cell fusion, primary screen, HeLa-JRFL effector, CEM21 target cells, luciferase. inhibition, % at 12.3 µM. actives 1.1% (n = 360,000). AID 651610, 2012;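 active = mean replicate inhibition score of at least 50 and every replicate individually at or above 50; inconclusive = only one of the two criteria met; inactive = mean below 50 and not all replicates reaching 50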;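 also: 0% = plate neutral controls and 100% = maraviroc near 300 nM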
Glyco luc inh – increase of ERlucT glycosylation luciferase signal, primary screen, N-linked glycosylation inhibitor project, D54 ERlucT cells, luminescence, set 2; AID 588692, 2011; actives 0.23% (n = 360,000); reporter increase, % at 12.5 µM; D54 ERlucT glycosylation luciferase reporter, 24 h; percent of 100 nM tunicamycin response;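 active = mean luciferase reporter signal, scaled so untreated is 0 and the glycosylation-blocking control 100, at or above a set limit in every replicate; inconclusive = mean reaches the limit but not every replicate does; inactive = mean below the limit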;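 also: luciferase carries N-glycosylation sites so blocking glycosylation raises the light; 0% = median of neutral control wells and 100% = median of 100 nM tunicamycin wells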
PAX8 inh HTS – inhibitors of PAX8-driven TPO luciferase reporter, primary screen, RMG-I cells, single concentration; SteadyGlo, 24 h; actives 1.2% (n = 360,000); AID 652154, 2013; inhibition, % at 12.6 µM;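 active = mean replicate inhibition at least 60% with every replicate also reaching 60%; inconclusive = only one of the two criteria is met; inactive = mean below 60% and not all replicates reaching 60%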;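 also: luciferase light reporting Pax8 driven TPO promoter activity; plate controls were median of neutral control wells for no effect and mitoxantrone controls for full effect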
Active calls of the source: *; ? = inconclusive; . = not tested or not shown; [ ] = dose if it differs, or a comment. Rows were chosen to be rich in hits. Some 2.5% of all compounds tested hit in one or more screens of this group.

SMILES | MLL AF4-AF9 inh | EWS-Fli block | FN deposit inh | Env fusion inh | Glyco luc inh | PAX8 inh HTS
C[C@@H]1CN([C@H](C)CO)C(=O)c2cc(NS(C)(=O)=O)ccc2O[C@@H](C)CCCCO[C@@H]1CN(C)Cc1ccc(C(=O)O)cc1 | 0.6 | -4.2 | . | -7.6[16.7 µM] | . | 13.4
C/C=C/c1ccc2c(c1)O[C@H](CN(C)C(=O)NC1CCCCC1)[C@H](C)CN([C@@H](C)CO)S2(=O)=O | -1.4 | -8.1 | -1.4 | 56.2*[16.7 µM] | . | -5.7
CCN(CC)S(=O)(=O)c1ccc(NC(=O)Nc2cccc(C(F)(F)F)c2)cc1 | . | . | 4.3 | 96.3* | -20.0 | .
C[C@@H](NC(=O)C[C@@H]1C[C@H]2c3cc(NC(=O)CC4CC4)ccc3O[C@H]2[C@H](CO)O1)c1ccccc1 | -1.6 | 25.8 | -5.3 | . | . | .
Cn1c(CCN2CCN(c3ccccn3)CC2)nc2cc(NS(=O)(=O)c3ccc(Cl)cc3)ccc21 | 3.3 | . | 12.0 | -4.6 | -6.7 | 89.9*
O=C(C[C@H]1CC[C@H](NC(=O)Nc2ccc3c(c2)OCO3)[C@@H](CO)O1)NCc1ccc(Cl)cc1 | 2.0 | 1.8 | 2.4 | -16.5[16.7 µM] | . | -1.1
COc1ccc(C2=NN(C(C#N)c3ccc(OC)cc3)C(c3ccccc3)C2)cc1 (stereo not drawn) | 29.0* | -106.6 | 0.9 | . | -3.7 | 32.3
COc1ccc(N2CCCC2)c(NC(=O)c2ccc([N+](=O)[O-])o2)c1 | 32.2* | 8.4 | 1.5 | -1.6 | 20.5 | 0.1
COc1ccc(-n2c(-c3ccc(Br)cc3)c[n+]3c2CCCCC3)cc1 | -0.9 | 23.6 | 2.4 | 38.6 | 1.3 | 84.4*
C[C@H](CO)N1C[C@H](C)[C@@H](CN(C)Cc2ccc(Cl)c(Cl)c2)Oc2ccc(NS(=O)(=O)c3ccc(Cl)cc3)cc2CC1=O | 0.1 | 14.6 | -6.4 | 22.0[16.7 µM] | . | 69.6*
CC(C)NC(=O)N(C)C[C@@H]1Oc2ccc(NS(=O)(=O)c3ccccc3)cc2CC(=O)N([C@@H](C)CO)C[C@H]1C | -4.3 | 4.6 | . | -5.9[16.7 µM] | . | -8.5
C[C@H](CO)N1C[C@H](C)[C@H](CN(C)Cc2ccccc2)OCCCC[C@H](C)Oc2ccc(NC(=O)Nc3ccc(F)cc3)cc2C1=O | 4.0 | -1.2 | . | 56.1*[16.7 µM] | . | 33.3
C[C@@H]1CN([C@H](C)CO)C(=O)c2cccc(NS(=O)(=O)c3ccc(Cl)cc3)c2O[C@H]1CN(C)CC1CCCCC1 | -0.6 | 8.8 | 11.8 | 88.4*[16.7 µM] | . | 3.0
CC[C@]1(C(=O)OC)[C@H]2C(=O)N(Cc3ccccc3)C(=O)[C@H]2[C@H]2CN=C(SCC(=O)c3ccccc3)N21 | -1.4 | 3.2 | 0.5 | 72.0* | 3.0 | -19.5
O=C(Nc1ccccc1)Nc1ccc2c(c1)[C@H]1C[C@@H](CC(=O)N3CCOCC3)O[C@@H](CO)[C@H]1O2 | . | 4.0 | -7.3 | -3.3[16.7 µM] | . | -0.5
COc1ccc(-n2cc(-c3ccccc3)c3c(N4CCOCC4)ncnc32)cc1 | 3.9 | 20.5 | . | 24.5 | -5.2 | 63.9*
Cc1ccc(C(=O)CSc2nnc3ccccn23)c(C)c1 | -0.9 | 0.2 | . | -0.7 | -14.4 | -40.8
Cc1ccc2[nH]c3c(=O)[nH]ncc3c2c1 | -1.0 | -11.0 | -2.9 | 65.8* | 0.4 | 1.7
CC1=CC(=O)C2=C(C)CCC3C(C)C(=O)OC3C12 (stereo not drawn) | -2.4 | 7.9 | . | . | -3.9 | .
c1ccc(CNc2nc(NCCc3ccncc3)c3sccc3n2)cc1 | 1.0 | 16.4 | 3.7 | 26.3 | 17.3 | 69.9*
CC[n+]1c(C=C2C=C(C)OC(C)=C2)sc2ccccc21 | -0.1 | ? | -45.0 | 26.3 | 13.7 | 84.5*
C[C@@H]1CCCCO[C@@H](CN(C)Cc2ccc(Cl)c(Cl)c2)[C@@H](C)CN([C@@H](C)CO)C(=O)c2cc(NC(=O)Nc3ccc(C(F)(F)F)cc3)ccc2O1 | 0.1 | -9.7 | . | 22.4[16.7 µM] | . | 73.5*
CC(O)CN=c1cc(-c2ccccc2)oc2ccc(Cl)cc12 (stereo not drawn) | . | . | . | . | 29.0* | .
COc1ccc(-n2c(-c3ccc(Br)cc3)c[n+]3c2CCC3)cc1 | 1.7 | 23.4 | 12.8 | 35.6 | 0.0 | 80.1*
CC(C)[C@H](NC(=O)c1ccco1)C(=O)NCc1ccccc1 | -1.9 | -0.8 | -0.5 | -0.8 | 0.0 | 3.1
SMILES | MLL AF4-AF9 inh | EWS-Fli block | FN deposit inh | Env fusion inh | Glyco luc inh | PAX8 inh HTS
Cc1ncc(CO)c2c1Oc1nc(-c3ccccc3)nc(SCC(=O)Nc3cccc(O)c3)c1C2 | -0.3 | -0.4 | -14.1 | 0.4 | -1.3 | 28.3
O=C(c1ccccc1)N1CCN(C(=O)N2CCOCC2)CC1 | . | . | 0.8 | -75.8 | 2.1 | 2.7
COc1ccc(CC2=CC(=O)c3ccccc3C2=O)cc1 | -3.0 | 69.0* | 12.6 | -8.9 | 23.7 | 18.4
C[C@@H]1CN([C@H](C)CO)C(=O)c2cc(NC(=O)Nc3ccc(C(F)(F)F)cc3)ccc2O[C@@H]1CN(C)C(=O)Nc1ccc(C(F)(F)F)cc1 | 1.2 | -6.5 | . | 28.1[16.7 µM] | . | 12.7
Oc1ccccc1C=NCC(O)c1ccccc1 (stereo not drawn) | 5.3 | -9.8 | 0.7 | -24.7 | -0.6 | 36.1
COc1ccc(CN(C)C[C@H]2Oc3ccc(NC(=O)Nc4ccc(C(F)(F)F)cc4)cc3CC(=O)N([C@@H](C)CO)C[C@H]2C)cc1 | 0.8 | 35.5 | . | 0.9[16.7 µM] | . | 0.9
CCOc1cc(NCc2ccccc2)c2ncn(C(C)C)c2c1 | 21.8 | 1.8 | -6.7 | 48.6 | -2.0 | 76.6*
C=CCSc1nnc(NC(=O)COc2ccccc2)s1 | -1.8 | -14.3 | 34.0* | 3.4 | 0.6 | -17.2
C[C@H](CO)N1C[C@H](C)[C@@H](CN(C)Cc2ccc3c(c2)OCO3)Oc2ncc(/C=C/c3ccccc3)cc2C1=O | 26.2* | 18.6 | 6.5 | 26.0[16.7 µM] | . | .
CO[C@H]1CN(C)C(=O)c2cc(NC(=O)c3ccc(F)cc3)ccc2OC[C@@H](C)N(C(=O)CN(C)C)C[C@H]1C | 3.2 | -1.8 | 4.6 | -5.4[16.7 µM] | . | -0.9
CC(C)C#Cc1ccc2c(c1)O[C@H](CN(C)Cc1cccnc1)[C@@H](C)CN([C@@H](C)CO)S2(=O)=O | -5.7 | 23.2 | -13.0 | -41.0[16.7 µM] | . | 13.9
C[C@@H]1CN([C@@H](C)CO)C(=O)c2cccc(NC(=O)C3CCOCC3)c2O[C@@H]1CN(C)Cc1ccncc1 | 44.3* | 1.2 | -4.9 | -5.6[16.7 µM] | . | -3.3
COCC(=O)Nc1ccc2c(c1)OC[C@H](C)N(C(=O)C1CCCC1)C[C@@H](C)[C@H](OC)CN(C)C2=O | . | -6.2 | -5.5 | 5.5[16.7 µM] | . | 10.2
C[C@H](CO)N1C[C@H](C)[C@H](CN(C)Cc2ccc(C(F)(F)F)cc2)Oc2ccc(NS(=O)(=O)c3ccc(F)cc3)cc2CC1=O | 1.8 | -0.5 | . | 3.0[16.7 µM] | . | 84.9*
O=C(CCN1C(=O)/C(=C/c2cccs2)SC1=S)Nc1cccc(O)c1 | 4.4 | 2.6 | -1.1 | 7.0 | -1.7 | 8.9
C[C@@H]1CCCCO[C@H](CN(C)S(=O)(=O)c2ccc(F)cc2)[C@H](C)CN([C@@H](C)CO)C(=O)c2cc(NS(=O)(=O)c3ccc(Cl)cc3)ccc2O1 | -0.1 | 8.1 | -1.0 | 28.1[16.7 µM] | . | 81.0*
COc1ccc(S(=O)(=O)Nc2ccc3c(c2)C(=O)N([C@H](C)CO)C[C@H](C)[C@@H](CN(C)S(=O)(=O)c2ccc(Cl)cc2)OCCCC[C@H](C)O3)cc1 | -0.1 | 5.3 | 0.1 | 6.6[16.7 µM] | . | 78.5*
O=C(N[C@@H]1C=C[C@H](CC(=O)N2CCc3ccccc3C2)O[C@H]1CO)C1CCOCC1 | -4.2 | -9.6 | . | . | . | .
O=C(CCN1CCCCC1)N[C@H]1C=C[C@H](CC(=O)N2CCC(Cc3ccccc3)CC2)O[C@H]1CO | 1.5 | 5.2 | 5.4 | -3.4[16.7 µM] | . | 19.4
